Experimental data published in ChEMBL document CHEMBL4346713, “Design, synthesis and docking studies of benzimidazole derivatives as potential EGFR inhibitors” (2019).
Calls of active or inactive are those of the source. No cut-off for these calls is given here.

Tests used:
[1] = tested on: MCF7; experiment: Antiproliferation activity against human MCF7 cells assessed as inhibition of cell proliferation at 10 uM by MTT assay relative to control; assay type: functional
In short: (§1)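 Cells grown at 37°C in high-glucose DMEM with 10% FBS, 2 mM L-glutamine and 1% penicillin–streptomycin. Compounds, dissolved in DMSO, were added at 80% confluency, with DMSO-only and untreated wells as controls. MTT in PBS was then added for 2 h at 37°C. Formazan was dissolved in DMSO and read at 550 nm, with viability expressed relative to control cells set as 100%.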

[2] = tested on: MCF7; experiment: Antiproliferation activity against human MCF7 cells assessed as inhibition of cell proliferation at 1 uM by MTT assay relative to control; assay type: functional; in short: as §1

| SMILES | inhibition [1] | inhibition at 1 µM [2] [%] |
| --- | --- | --- |
| S=c1[nH]nc(Cn2c(-c3ccc(OCc4ccccc4)c(OCc4ccccc4)c3)nc3ccccc32)n1CCN1CCOCC1 | inactive |  |
| C#Cc1cccc(Nc2ncnc3cc(OCCOC)c(OCCOC)cc23)c1 [ERLOTINIB] |  | 60 |
